Measured values as given in ChEMBL document CHEMBL1681705, “Optimisation of ITK inhibitors through successive iterative design cycles” (Bioorg Med Chem Lett, 2011).

Columns and labels:
[1] = target: High affinity nerve growth factor receptor (Homo sapiens) (UniProt P04629); assay: Inhibition of TrkA at 0.1 uM; values are per cent of control
[2] = target: T1, Ephrin type-B receptor 4 (Homo sapiens) (UniProt P54760); assay: Inhibition of EphB4 at 0.1 uM; values are per cent of control
T1 sequence (whole entry): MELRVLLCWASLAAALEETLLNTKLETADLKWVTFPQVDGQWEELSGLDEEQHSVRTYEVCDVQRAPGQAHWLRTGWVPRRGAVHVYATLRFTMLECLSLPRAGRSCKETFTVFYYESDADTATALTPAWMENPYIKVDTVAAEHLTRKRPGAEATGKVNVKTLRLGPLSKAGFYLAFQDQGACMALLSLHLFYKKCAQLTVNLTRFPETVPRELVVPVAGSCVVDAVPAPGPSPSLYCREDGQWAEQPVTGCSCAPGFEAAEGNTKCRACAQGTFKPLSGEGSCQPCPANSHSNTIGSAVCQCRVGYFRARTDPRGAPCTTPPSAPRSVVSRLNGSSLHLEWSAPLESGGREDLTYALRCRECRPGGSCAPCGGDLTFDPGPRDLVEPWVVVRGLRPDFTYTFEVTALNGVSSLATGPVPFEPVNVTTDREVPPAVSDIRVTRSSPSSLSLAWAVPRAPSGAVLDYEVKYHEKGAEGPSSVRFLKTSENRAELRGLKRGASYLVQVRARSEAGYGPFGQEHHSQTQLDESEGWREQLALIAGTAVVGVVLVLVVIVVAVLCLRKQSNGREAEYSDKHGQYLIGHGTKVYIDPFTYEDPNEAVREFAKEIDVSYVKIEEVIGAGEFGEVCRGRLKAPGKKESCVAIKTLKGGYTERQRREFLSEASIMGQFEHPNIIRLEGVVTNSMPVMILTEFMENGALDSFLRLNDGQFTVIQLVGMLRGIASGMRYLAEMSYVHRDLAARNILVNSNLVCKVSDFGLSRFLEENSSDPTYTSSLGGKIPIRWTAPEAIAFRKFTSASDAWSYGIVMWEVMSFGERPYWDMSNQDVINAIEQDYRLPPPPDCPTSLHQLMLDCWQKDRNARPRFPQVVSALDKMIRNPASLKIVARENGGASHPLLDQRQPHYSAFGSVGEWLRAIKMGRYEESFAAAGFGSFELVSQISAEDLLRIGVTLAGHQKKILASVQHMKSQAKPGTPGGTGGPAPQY

[3] = target: Vascular endothelial growth factor receptor 2 (Homo sapiens) (UniProt P35968); assay: Inhibition of KDR at 1 uM; values are per cent of control
[4] = target: T2, Ephrin type-A receptor 1 (Homo sapiens) (UniProt P21709); assay: Inhibition of EphA1 at 0.1 uM; values are per cent of control
T2 sequence (whole entry): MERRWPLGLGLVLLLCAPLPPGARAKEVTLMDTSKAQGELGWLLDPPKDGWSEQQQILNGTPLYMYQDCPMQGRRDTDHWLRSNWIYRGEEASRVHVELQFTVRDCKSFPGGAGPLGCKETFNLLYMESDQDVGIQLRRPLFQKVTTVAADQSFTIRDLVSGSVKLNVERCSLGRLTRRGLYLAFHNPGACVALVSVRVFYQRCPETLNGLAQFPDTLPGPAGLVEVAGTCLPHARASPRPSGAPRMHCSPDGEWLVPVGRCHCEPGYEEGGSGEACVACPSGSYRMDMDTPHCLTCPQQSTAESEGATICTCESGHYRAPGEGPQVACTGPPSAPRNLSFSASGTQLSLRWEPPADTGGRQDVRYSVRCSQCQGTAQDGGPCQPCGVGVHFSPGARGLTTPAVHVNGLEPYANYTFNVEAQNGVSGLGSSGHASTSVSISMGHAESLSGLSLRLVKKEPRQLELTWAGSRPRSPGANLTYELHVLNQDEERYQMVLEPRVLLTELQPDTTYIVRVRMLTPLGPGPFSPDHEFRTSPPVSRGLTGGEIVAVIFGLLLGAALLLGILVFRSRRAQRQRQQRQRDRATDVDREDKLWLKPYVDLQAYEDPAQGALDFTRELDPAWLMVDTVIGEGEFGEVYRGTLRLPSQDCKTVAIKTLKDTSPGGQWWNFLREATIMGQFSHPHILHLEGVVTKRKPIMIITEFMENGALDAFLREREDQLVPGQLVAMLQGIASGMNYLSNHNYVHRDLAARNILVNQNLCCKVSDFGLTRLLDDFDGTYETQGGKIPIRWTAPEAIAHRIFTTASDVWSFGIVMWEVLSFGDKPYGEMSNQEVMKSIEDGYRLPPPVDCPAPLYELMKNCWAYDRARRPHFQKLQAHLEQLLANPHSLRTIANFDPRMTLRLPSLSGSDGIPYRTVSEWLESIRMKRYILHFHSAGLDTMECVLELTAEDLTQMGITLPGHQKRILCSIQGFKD

[5] = Inhibition of PDK1 at 0.1 uM
[6] = target: Mitogen-activated protein kinase 1 (Homo sapiens) (UniProt P28482); assay: Inhibition of MAPK1 at 1 uM
In short: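 Single-point screen within a 108-kinase selectivity panel. Each kinase was tested with inhibitor at 0.1 and 1.0 micromolar, and activity was recorded as percent inhibition.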

[7] = target: Tyrosine-protein kinase Fes/Fps (Homo sapiens) (UniProt P07332); assay: Inhibition of Fes at 0.1 uM; values are per cent of control
Tyrosine-protein kinase Fes/Fps (Homo sapiens), sequence (P07332 whole entry): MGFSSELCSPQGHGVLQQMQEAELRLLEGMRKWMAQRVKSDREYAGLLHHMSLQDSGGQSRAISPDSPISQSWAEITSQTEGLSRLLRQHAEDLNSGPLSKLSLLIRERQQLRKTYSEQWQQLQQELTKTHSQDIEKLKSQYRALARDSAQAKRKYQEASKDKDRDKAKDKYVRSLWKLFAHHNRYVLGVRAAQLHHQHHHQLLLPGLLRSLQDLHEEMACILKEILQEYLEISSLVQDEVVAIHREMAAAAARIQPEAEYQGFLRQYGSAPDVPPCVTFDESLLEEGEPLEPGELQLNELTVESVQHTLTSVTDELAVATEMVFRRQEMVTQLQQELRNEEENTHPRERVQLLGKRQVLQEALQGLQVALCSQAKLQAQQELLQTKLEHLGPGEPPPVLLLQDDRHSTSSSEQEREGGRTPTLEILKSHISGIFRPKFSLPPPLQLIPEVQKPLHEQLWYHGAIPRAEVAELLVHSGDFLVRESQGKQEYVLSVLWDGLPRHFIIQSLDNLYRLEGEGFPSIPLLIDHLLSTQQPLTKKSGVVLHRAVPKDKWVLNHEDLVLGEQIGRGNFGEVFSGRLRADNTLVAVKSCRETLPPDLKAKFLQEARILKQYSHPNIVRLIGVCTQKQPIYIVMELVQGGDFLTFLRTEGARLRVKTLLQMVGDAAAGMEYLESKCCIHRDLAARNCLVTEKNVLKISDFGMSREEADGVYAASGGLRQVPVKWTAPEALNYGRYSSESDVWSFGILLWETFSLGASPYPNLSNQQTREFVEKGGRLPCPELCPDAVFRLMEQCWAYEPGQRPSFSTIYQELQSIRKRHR

Mitogen-activated protein kinase 1 (Homo sapiens), sequence (P28482 whole entry): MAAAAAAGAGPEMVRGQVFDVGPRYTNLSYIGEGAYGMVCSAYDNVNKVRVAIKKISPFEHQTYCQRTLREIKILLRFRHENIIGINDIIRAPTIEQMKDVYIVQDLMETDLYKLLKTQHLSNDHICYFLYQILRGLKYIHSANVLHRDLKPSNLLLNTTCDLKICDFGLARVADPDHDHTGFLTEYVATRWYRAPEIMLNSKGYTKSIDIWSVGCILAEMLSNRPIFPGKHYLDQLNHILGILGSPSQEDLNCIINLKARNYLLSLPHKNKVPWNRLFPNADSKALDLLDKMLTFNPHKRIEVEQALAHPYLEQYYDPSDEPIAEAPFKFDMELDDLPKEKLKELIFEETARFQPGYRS
High affinity nerve growth factor receptor (Homo sapiens), sequence (P04629 33-796 limits assumed): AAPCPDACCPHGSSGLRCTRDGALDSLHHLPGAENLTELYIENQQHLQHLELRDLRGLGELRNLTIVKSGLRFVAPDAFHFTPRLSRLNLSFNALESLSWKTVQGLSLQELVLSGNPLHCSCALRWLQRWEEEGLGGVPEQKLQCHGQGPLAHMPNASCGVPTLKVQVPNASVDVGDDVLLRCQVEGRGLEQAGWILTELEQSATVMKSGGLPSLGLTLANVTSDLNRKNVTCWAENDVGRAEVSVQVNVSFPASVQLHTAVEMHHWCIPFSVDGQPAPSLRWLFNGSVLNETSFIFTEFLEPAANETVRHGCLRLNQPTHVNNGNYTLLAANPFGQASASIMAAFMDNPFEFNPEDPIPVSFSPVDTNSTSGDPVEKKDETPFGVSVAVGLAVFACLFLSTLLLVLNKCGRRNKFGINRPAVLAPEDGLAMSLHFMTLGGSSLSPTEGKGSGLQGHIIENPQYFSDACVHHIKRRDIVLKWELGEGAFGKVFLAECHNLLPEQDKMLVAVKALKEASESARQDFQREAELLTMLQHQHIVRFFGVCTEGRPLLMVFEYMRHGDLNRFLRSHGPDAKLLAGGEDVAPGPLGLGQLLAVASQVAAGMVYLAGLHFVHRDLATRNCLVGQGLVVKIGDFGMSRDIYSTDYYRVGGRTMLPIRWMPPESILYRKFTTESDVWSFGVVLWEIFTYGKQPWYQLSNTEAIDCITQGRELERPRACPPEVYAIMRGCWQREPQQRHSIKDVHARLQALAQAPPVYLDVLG
Vascular endothelial growth factor receptor 2 (Homo sapiens), sequence (P35968 whole entry): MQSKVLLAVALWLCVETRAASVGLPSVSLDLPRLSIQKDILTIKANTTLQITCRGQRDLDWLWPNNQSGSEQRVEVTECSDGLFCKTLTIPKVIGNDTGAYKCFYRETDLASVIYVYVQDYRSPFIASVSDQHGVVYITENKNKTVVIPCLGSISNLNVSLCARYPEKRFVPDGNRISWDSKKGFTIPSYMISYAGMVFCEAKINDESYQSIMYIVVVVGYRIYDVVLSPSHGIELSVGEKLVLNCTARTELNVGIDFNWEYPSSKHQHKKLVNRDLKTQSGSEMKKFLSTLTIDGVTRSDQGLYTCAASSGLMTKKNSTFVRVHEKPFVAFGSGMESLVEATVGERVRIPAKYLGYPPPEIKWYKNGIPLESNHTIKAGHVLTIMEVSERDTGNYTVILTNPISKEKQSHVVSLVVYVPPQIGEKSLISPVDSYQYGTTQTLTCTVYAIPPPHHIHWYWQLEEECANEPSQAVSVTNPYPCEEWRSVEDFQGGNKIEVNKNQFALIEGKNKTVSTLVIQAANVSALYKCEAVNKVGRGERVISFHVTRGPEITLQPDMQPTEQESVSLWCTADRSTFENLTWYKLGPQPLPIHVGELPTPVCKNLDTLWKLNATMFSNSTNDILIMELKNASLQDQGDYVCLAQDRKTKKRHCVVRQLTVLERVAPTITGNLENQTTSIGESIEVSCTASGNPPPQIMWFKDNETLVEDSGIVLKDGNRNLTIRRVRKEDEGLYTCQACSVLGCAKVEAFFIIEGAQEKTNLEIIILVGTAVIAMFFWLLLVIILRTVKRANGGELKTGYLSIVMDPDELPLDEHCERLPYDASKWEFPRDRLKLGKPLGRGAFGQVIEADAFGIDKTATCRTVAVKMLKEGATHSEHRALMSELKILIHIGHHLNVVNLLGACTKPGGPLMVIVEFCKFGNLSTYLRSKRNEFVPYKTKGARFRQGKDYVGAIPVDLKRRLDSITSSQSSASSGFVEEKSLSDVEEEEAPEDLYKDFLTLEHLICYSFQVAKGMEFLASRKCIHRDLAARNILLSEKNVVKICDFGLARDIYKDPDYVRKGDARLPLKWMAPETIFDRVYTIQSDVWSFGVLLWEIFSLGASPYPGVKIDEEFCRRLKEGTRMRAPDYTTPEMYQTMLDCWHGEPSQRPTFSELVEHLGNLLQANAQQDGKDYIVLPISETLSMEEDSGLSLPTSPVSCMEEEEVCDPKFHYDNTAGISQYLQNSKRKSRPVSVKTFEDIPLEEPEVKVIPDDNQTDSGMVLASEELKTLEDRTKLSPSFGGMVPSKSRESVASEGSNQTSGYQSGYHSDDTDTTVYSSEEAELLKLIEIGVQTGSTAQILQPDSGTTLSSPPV

residual activity [1] [%] | residual activity [2] [%] | residual activity [3] [%] | residual activity [4] [%] | inhibition [5] [%] | inhibition [6] [%] | residual activity [7] [%] | SMILES
10 | 101 | 21 | 64 | 87 | 84 | 28 | Cc1ccc2cc(-c3n[nH]c4ccc(NC5CCN(Cc6ccccc6)CC5)cc34)[nH]c2c1
-1 | 106 | 5 | 39 | 46 | 64 | 3 | Cc1ccc2cc(-c3n[nH]c4ccc(NC5CCNC5)cc34)[nH]c2c1 (centres undefined)
